Screening data as filed in PubChem BioAssay.
The full list was thinned out, with hits kept by preference.
GSK3A inh – blocks human GSK-3 alpha kinase; P49840; ADP-Glo luminescence, 60 min; inhibition, % at 10 µM; 320,000 compounds, 0.1% hits; AID 2650;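 active = more than half of replicates show inhibition above 20%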;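 note: GST-tagged GSK-3 alpha with peptide substrate and 25 µM ATP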
DYRK1A inh – Dyrk1A (rat) kinase inhibition; Q63470; ADP-Glo luminescence, NFATc1 peptide; inhibition, % at 12.5 µM; 310,000 compounds, 0.43% hits; AID 504441; in the data active = inhibition above about 50%
STK33 inh – inhibitors of human STK33 kinase; purified STK33, MBP phosphorylation, ADP-Glo luminescence; inhibition, % at 10 µM; AID 2661; 320,000 compounds, 0.073% hits;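 active = inhibition at or above 25%, using the most active replicate where run in duplicate; inactive = inhibition below 25%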
Target sequence (Q9BYT3 whole entry, looked up): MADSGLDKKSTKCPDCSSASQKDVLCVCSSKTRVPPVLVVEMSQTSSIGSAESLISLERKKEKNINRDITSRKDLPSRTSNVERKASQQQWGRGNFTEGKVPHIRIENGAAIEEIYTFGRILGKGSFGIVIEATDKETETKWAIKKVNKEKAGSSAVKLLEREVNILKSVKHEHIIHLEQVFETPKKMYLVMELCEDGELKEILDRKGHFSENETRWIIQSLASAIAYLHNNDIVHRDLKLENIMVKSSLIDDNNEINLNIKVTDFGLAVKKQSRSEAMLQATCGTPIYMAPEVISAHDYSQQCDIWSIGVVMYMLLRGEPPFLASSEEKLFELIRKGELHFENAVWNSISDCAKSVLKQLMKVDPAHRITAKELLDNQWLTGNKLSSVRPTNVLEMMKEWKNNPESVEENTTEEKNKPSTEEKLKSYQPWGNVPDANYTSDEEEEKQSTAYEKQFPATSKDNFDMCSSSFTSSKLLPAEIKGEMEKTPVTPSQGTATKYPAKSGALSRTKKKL
CDK5 p35 inh – blocks human CDK5/p35 kinase activity; inhibition, % at 10 µM; AID 488839; Q00535+Q15078; 330,000 compounds, 0.01% hits; Recombinant CDK5/p35, ADP-Glo luminescence, 60 min;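 active = highest replicate inhibition of at least 50% and at least 75% of replicates reaching 50%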
GSK3beta inhib – human GSK3beta kinase inhibition; GST-GSK3beta kinase, ADP-Glo luminescence, 60 min; stronger effect = lower value; AID 2097; activity score (negative = inhibition), % at 10 µM; 300,000 compounds, 0.038% hits;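 active = more than half of replicate wells score below -50%, meaning over 50% inhibition versus plate controls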
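test system = GST-tagged human GSK3beta kinase, cell-free | reagent = 25 µM ATP with peptide substrate | dosing = one dose of 10 µM per compound | schedule = 60 min reaction, RT | detection = luminescent ADP-Glo measurement of ADP formed | control set = DMSO neutral wells and GW8510 at 20 µM as positive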
Dyrk1A artifact – interferes with ADP-Glo luciferase readout without Dyrk1A. ADP-Glo luciferase artifact assay, no Dyrk1A, luminescence. shares compounds with DYRK1A inh. AID 588348. 1,300 tested, under 10 active. AC50, µM (series often up to 12 µM);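 active = fitted half-maximal dose AC50 no more than ten times the top valid tested dose, with luminescence dropping as dose rises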
Of the large screens only hits and unclear results are named; the others gave an inactive call (follow-up assays come after a bar, where shown).

O=S(=O)(c1ccc(Cl)cc1)c1ccc(Cl)cc1	none (no result: DYRK1A inh, GSK3beta inhib)
COC(=O)C1=C(c2ccc(Cl)c(C(F)(F)F)c2)C[C@@H]2CC[C@H]1N2C(=O)NCCOc1ccc(OC)cc1	DYRK1A inh 57.0 (no result: GSK3beta inhib) | Dyrk1A artifact inactive
Oc1cc(O)cc(/C=C/c2ccc(O)cc2O)c1	STK33 inh 54.5 (no result: DYRK1A inh, GSK3beta inhib)
COc1cc2ccc(=O)oc2c2ccoc12	DYRK1A inh 58.5 | Dyrk1A artifact inactive
CC(C)(C)C(=O)N1Cc2cnnn2-c2ccccc2C1C#N (stereo unspecified)	none (no result: GSK3A inh, DYRK1A inh, STK33 inh, GSK3beta inhib)
CCN1CCOC(c2ccccc2)C1 (stereo unspecified)	none (no result: GSK3A inh, STK33 inh, GSK3beta inhib)
COC(=O)C1=C(c2ccc(OC(F)(F)F)cc2)C[C@@H]2CC[C@H]1N2C(=O)N1CCOCC1	none (no result: GSK3beta inhib)
Cc1cccc(-n2c(O)c(/C=C3/C(c4ccccc4)=Nc4ccccc43)c(=O)[nH]c2=O)c1	DYRK1A inh 60.0 | Dyrk1A artifact inactive
Cc1nccc2c1[nH]c1ccccc12	DYRK1A inh 76.5 | Dyrk1A artifact inactive
COC(=O)C1=C(c2ccc(F)cc2OCc2ccccc2)C[C@@H]2CC[C@H]1N2C(=O)NCc1ccccc1	DYRK1A inh 51.7 (no result: GSK3beta inhib) | Dyrk1A artifact inactive
CCN(CC)C(=O)c1ccc(NC(=O)Nc2ccccc2F)cc1	STK33 inh 27.8
c1ccc2c(c1)[nH]c1cnccc12	DYRK1A inh 69.0 | Dyrk1A artifact inactive
O=P(C(=Nc1ccc(Cl)cc1)N1CCOCC1)(N1CCOCC1)N1CCOCC1	none (no result: GSK3beta inhib)
COc1ccc2[nH]c3c(c2c1)CCNC3C (stereo unspecified)	none
Cn1ncnc2c(=O)n(C)c(=O)nc1-2	DYRK1A inh 68.5
CN1CCc2nc3sc(C#N)c(N)c3c(-c3cccs3)c2C1	GSK3A inh 94.7, DYRK1A inh 51.3 | Dyrk1A artifact inactive
CC1=CC(=C2C(=O)NC(=S)NC2=O)C=C(C(F)(F)F)N1CCc1ccccc1	none (no result: GSK3A inh, DYRK1A inh, CDK5 p35 inh)
CCc1nccc2c1[nH]c1ccccc12	DYRK1A inh 58.8 | Dyrk1A artifact inactive
COc1ccc2c3c([nH]c2c1)C(C)NCC3 (stereo unspecified)	DYRK1A inh 74.2 | Dyrk1A artifact inactive
COc1ccc2c(c1)/C(=C/c1cnc[nH]1)C(=O)N2	GSK3A inh 81.0, DYRK1A inh 82.7, STK33 inh 58.1, CDK5 p35 inh active, GSK3beta inhib -89.0 | Dyrk1A artifact inactive
CN1CCc2cc(O)cc3c2[C@H]1Cc1ccc(O)c(O)c1-3	none
C=CCc1cc(C=C2C(=O)N(C)C(=O)N(C)C2=O)cc(OCC)c1OCc1ccccc1	none
COc1cc2occc2c2oc(=O)ccc12	none
CCN(CC)C(=O)c1ccc(NC(=O)CCCSc2ccccc2)cc1	none
ClCCN1CCN(c2ccnc3cc(Cl)ccc23)CC1	GSK3A inh 86.2
CN1CCc2cc3c(c4c2C1Cc1ccccc1-4)OCO3 (stereo unspecified)	DYRK1A inh 67.5 | Dyrk1A artifact inactive
CCCCn1c(=O)c(C(=O)Nc2ccsc2C(=O)OC)c(O)c2ccccc21	none
COC(=O)C1=C(c2c(C)noc2C)C[C@@H]2CC[C@H]1N2C(=O)N1CCC(O)(c2ccc(Cl)cc2)CC1	none (no result: GSK3beta inhib)
O=C1Nc2ccccc2/C1=C/c1nc2ccccc2c(=O)n1-c1ccc(O)cc1	none
Clc1ccc(NC2=NCCCS2)cc1Cl	none
O=C1Nc2ccccc2/C1=C/c1cnc[nH]1	GSK3A inh 79.1, STK33 inh 37.0, CDK5 p35 inh 101.5
OC[C@H]1O[C@@H](n2cnc3cc(Cl)c(Cl)cc32)[C@H](O)[C@@H]1O	DYRK1A inh 74.0 (no result: CDK5 p35 inh, GSK3beta inhib) | Dyrk1A artifact inactive
CCc1cc2c(s1)NC(=O)CN=C2c1cccs1	GSK3A inh 75.9
N/C(=N\N=C/c1ccc(-c2ccc(O)c(C(=O)O)c2)o1)N[N+](=O)[O-]	DYRK1A inh 83.0 | Dyrk1A artifact inactive
CC(=O)NN1C(=O)c2ccccc2NC1c1cccnc1 (stereo unspecified)	none
CCN(CC(=O)Nc1ccc(C#N)c(Cl)c1)CC(=O)NC1CCS(=O)(=O)C1 (stereo unspecified)	none (no result: GSK3A inh, STK33 inh, GSK3beta inhib)
COC(=O)C1=C(c2cc3ccccc3o2)C[C@@H]2CC[C@H]1N2C(=O)NCc1cccc2ccccc12	none
CCCCn1c(O)c(C(CC)=NCCCn2ccnc2)c(=O)[nH]c1=O	none (no result: DYRK1A inh, CDK5 p35 inh)
N#C/C(=C\c1ccc(O)cc1)C(=O)O	DYRK1A inh 76.3 (no result: GSK3A inh, STK33 inh, GSK3beta inhib) | Dyrk1A artifact inactive
COC1=CC2[C@@H]3Cc4ccc(OC)c(O)c4[C@]2(CCN3C)CC1=O (stereo partly specified)	none (no result: GSK3beta inhib)
NC(=O)CSc1nnc([C@@H](N)Cc2c[nH]c3ccccc23)o1	GSK3A inh 51.9
O=C1CN=C(c2ccccc2)c2ccccc2N1	none
CCCCn1c(O)c(C(C)=NCCCn2ccnc2)c(=O)[nH]c1=O	GSK3A inh 54.3
Cc1ccccc1-n1c(O)c(/C=C2/C(c3ccccc3)=Nc3ccccc32)c(=O)[nH]c1=O	none
O=c1c2ccccc2[nH]c(=S)n1-c1cccnc1	none (no result: DYRK1A inh, CDK5 p35 inh)
Cc1[nH]c2ccccc2c1/C=N/O	none
COc1cc2c(cc1O)C[C@H]1c3c(cc(O)c(OC)c3-2)CCN1C	DYRK1A inh 70.7 (no result: GSK3beta inhib) | Dyrk1A artifact inactive
CCCCn1c(O)c(C=NCCCn2ccnc2)c(=O)[nH]c1=O	GSK3A inh 67.6
